# Screening data: PubChem BioAssay, Broad Institute
# Dyrk1A ADPGlo: Dyrk1A (rat) kinase inhibition; AID 504441; ADP-Glo luminescence, NFATc1 peptide; 0.43% of 310,000 active; Q63470; inhibition, % at 12.5 µM; in the data active = inhibition above about 50%
# CDK5 p35 inh: CDK5/p35 (human) kinase inhibition; Q00535+Q15078; Recombinant CDK5/p35, ADP-Glo luminescence, 60 min; inhibition, % at 10 µM; 0.01% of 330,000 active; AID 488839;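 active = highest replicate inhibition of at least 50% and at least 75% of replicates reaching 50%; inconclusive = only one of the two criteria met; inactive = both criteria failed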
# CAL PDZ FP-1: blocks peptide binding to the human CAL PDZ domain; purified CAL PDZ, TMR-peptide fluorescence polarization, 1 h; inhibition, % at 24.9 µM; 0.92% of 300,000 active;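 active = mean inhibition of at least 30% with at least half of replicates also reaching 30%; inconclusive = no clear call, values can overlap the other calls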
# dFosB activator: enhances mouse delta FosB homodimer DNA binding; P13346; purified delta FosB, TAMRA-CDK5 oligo fluorescence polarization; percent of positive-control signal above neutral wells; activation, % at 25 µM; 0.99% of 340,000 active; AID 493131;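 active = mean activation above about 17%, with every replicate also reaching it, limit read from the data, passing the limit was not always enough; inconclusive = only one of the two conditions met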
# CAL PDZ FP-2: inhibitors of human CAL PDZ peptide binding | Q9HD26 | purified CAL PDZ, TMR-peptide fluorescence polarization, 1 h | inhibition, % at 20 µM | 0.02% of 330,000 active;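 active = highest replicate inhibition of at least 40%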
#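 System: tagged CAL PDZ domain. Schedule: 1 h room-temperature incubation prior to read. Signal: fluorescence polarization (mP). Measure: percent inhibition from loss of millipolarization.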
# Rtt109 Vps75: C. albicans Rtt109 histone acetyltransferase inhibition | purified Rtt109/Vps75, ThioGlo CoA-SH fluorescence, 4 h | 0.16% of 330,000 active | AID 540336 | inhibition, % at 34.9 µM | Q5AAJ8;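 active = inhibition of at least 50% in every replicate; inconclusive = best replicate reaches 50% inhibition but some replicates fall short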
# Target sequence (Q5AAJ8 whole entry, looked up): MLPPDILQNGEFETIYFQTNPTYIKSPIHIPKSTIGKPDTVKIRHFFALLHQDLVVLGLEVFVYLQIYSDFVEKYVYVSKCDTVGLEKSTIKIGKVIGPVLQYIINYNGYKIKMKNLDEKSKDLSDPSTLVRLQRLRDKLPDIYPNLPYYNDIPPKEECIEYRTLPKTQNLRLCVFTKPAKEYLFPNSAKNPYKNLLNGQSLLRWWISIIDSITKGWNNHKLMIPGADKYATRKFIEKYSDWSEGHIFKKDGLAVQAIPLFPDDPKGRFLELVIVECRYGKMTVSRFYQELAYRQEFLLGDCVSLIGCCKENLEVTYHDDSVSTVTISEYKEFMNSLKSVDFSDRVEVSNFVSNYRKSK
# Hits are given with their value; . = inactive; ? = inconclusive; / = not tested or not shown; + = active, no number; ! = repeats disagree. The list is not random: actives were taken first. Their share in the collection is about 2.2%.
SMILES,Dyrk1A ADPGlo,CDK5 p35 inh,CAL PDZ FP-1,dFosB activator,CAL PDZ FP-2,Rtt109 Vps75
CCN(c1ccc(OC)cc1)S(=O)(=O)c1nnc(NC(=O)COc2ccc(C)cc2)s1,.,.,.,.,.,57
CCOc1ccc(C=NNC(=O)c2ccc(-n3cnnn3)cc2)cc1,/,.,.,.,.,.
O=C(Cn1ncc(N2CCOCC2)c(Cl)c1=O)c1ccc(Cl)cc1,.,.,34.2,.,.,.
CN(C(=O)CS(=O)(=O)c1cccc(Cl)c1)c1ccccc1,.,.,.,.,.,.
CC(=O)N1CCc2cc(S(=O)(=O)NCc3ccc(C)cc3)ccc21,.,.,.,.,.,.
CC(C)Cc1nc2oc3c(Cl)ncnc3c2c2c1CCCC2,.,.,/,.,.,.
O=C(CCN1C(=O)/C(=C/c2ccc(F)cc2)SC1=S)NCCc1ccc(O)cc1,.,.,.,68,.,.
CN(/N=C/c1ccccc1Cl)c1ncc(Cl)cc1C(F)(F)F,/,.,43.6,.,.,.
CC12CCC(=O)C=C1CCCC2=O (stereo not given),/,.,.,.,.,.
Nn1c(Cc2ccccc2)nnc1Cc1ccccc1,.,.,54.0,.,.,.
CC(C)(C)C(=O)Nc1sc(-c2ccccc2)cc1C(=O)O,.,.,.,.,.,.
Cc1ccc(CNS(=O)(=O)c2ccc3c(c2)CCN3C(=O)CCCC(=O)O)cc1,.,.,34.3,.,.,.
Cc1ccccc1N1CCN(C2CCCN(C(=O)c3csc(C(C)C)n3)C2)CC1 (stereo not given),.,.,54.5,.,.,.
O=C(Nc1cccc(S(=O)(=O)N2CCCCC2)c1)c1ccc(OCC2CCCO2)cc1 (stereo not given),/,.,.,/,.,.
C=CCN1CN(S(=O)(=O)c2cccc(Cl)c2)c2nc3ccccc3nc21,.,.,.,.,.,.
O=c1cc(-c2ccccc2F)nc(-c2ccccc2F)o1,.,.,34.0,.,.,.
COC(C(=O)Nc1ccc(F)cc1F)c1ccccc1 (stereo not given),.,.,.,.,.,.
C(=NN=C(NN=Cc1cccs1)NN=Cc1cccs1)c1cccs1,.,.,.,21.1,.,.
CCOC(=O)c1cc(-c2csc(N/N=C/c3ccccc3Cl)n2)on1,/,.,.,.,.,.
CCOC(=O)c1c[nH]c2ccc3ccccc3c2c1=O,.,.,53.6,.,.,.
COc1ccc(CNC(=O)C2CCCN(S(=O)(=O)c3cc(C)ccc3OC)C2)cc1 (stereo not given),.,.,/,.,.,.
COC(=O)CC1(C(=O)OC)Oc2ccccc2C(=O)N1c1ccc(F)cc1F (stereo not given),/,.,.,.,.,57.2
CCOC(=O)c1ccc(S(=O)(=O)N2CCN(S(=O)(=O)CC)CC2)cc1,.,.,64.9,.,.,.
Nc1oc2ccc(F)cc2c(=O)c1C=O,.,.,.,.,.,.
O=C1/C(=C/c2cccc([N+](=O)[O-])c2)Oc2cc(O)ccc21,.,.,.,.,.,.
SMILES,Dyrk1A ADPGlo,CDK5 p35 inh,CAL PDZ FP-1,dFosB activator,CAL PDZ FP-2,Rtt109 Vps75
CCn1ccnc1CN1CCc2c([nH]c3ccccc23)C1CC(C)C (stereo not given),.,.,/,.,.,.
Nc1nonc1-n1nnc(C(=O)N/N=C/c2cc(Br)ccc2O)c1CNc1ccccc1,.,.,.,52,.,.
C/C(=N\NC(=O)c1ccc2c(c1)OCO2)c1ccc(C(=O)O)s1,.,.,.,.,.,.
O=C(OCC(=O)N1CCCCCC1)c1n[nH]c(=O)c2ccccc12,/,.,.,.,/,.
COc1ccc(NC(=O)c2ccccc2N2C(=O)C3C4C=CC(C5CC45)C3C2=O)c(OC)c1 (stereo not given),.,.,.,.,.,.
COc1cc(OC)cc(C(=O)NCC2CCCN(Cc3cccc(C(C)=O)c3)C2)c1 (stereo not given),.,.,.,.,.,.
COc1cccc(C(=O)Nc2ccc3nc4n(c(=O)c3c2)CCCC4)c1,.,.,63,.,.,.
Cc1ccc(NS(=O)(=O)c2ccc(Cl)c(N=Nc3c(O)[nH]c(=O)[nH]c3=O)c2)cc1Cl,.,.,31,.,.,.
CCC(C)NC(=O)c1ccccc1-c1ccccc1C(=O)NC(C)CC (stereo not given),.,.,72.5,.,.,/
COc1ccc(-n2c(SCC(=O)Nc3cc(C)on3)nc3c([nH]c4ccccc43)c2=O)cc1OC,.,.,.,24.6,.,.
COc1ccc(S(=O)(=O)N2CCOC2CNC(=O)C(=O)NCc2ccncc2)cc1 (stereo not given),.,.,+,.,.,.
CN(C)CCCNC(=O)c1ccc(-c2cc(O)c3ncccc3c2)cc1,.,.,.,45.7,.,.
CCOc1ccc(C(=O)NC2CC3CCCC(C2)N3Cc2ccccc2)cc1 (stereo not given),.,.,.,.,50,.
COc1ccc(Br)cc1CNc1ccc(O)cc1,.,.,.,.,.,.
CCN(C(=O)COC(=O)CNC(=O)C1CCCCC1)c1ccccc1,.,.,.,.,.,.
COc1ccc(NC(=O)c2cc(-c3ccccc3O)n[nH]2)cc1Cl,.,.,.,25.5,.,.
C=C(C)Cn1cnc2cc(C)c(C)cc21,.,.,.,.,.,.
O=C1CC(c2ccccc2F)C2=C(COC2=O)N1 (stereo not given),.,.,.,.,.,.
Cc1nc2c3cc(Cl)ccc3n(CCN3CCOCC3)c2s1,/,.,47,.,.,.
CCS(=O)(=O)N1N=C(c2ccc(NS(C)(=O)=O)cc2)CC1c1ccccc1 (stereo not given),.,.,.,46.3,.,.
CC(C)Cc1nc2oc3c(NCC(C)O)ncnc3c2c2c1CCCC2 (stereo not given),/,.,43,.,.,.
Cc1nn(-c2ccc(N3CCCCC3)nn2)c(C)c1CCC(=O)Nc1cc(F)ccc1F,.,.,.,.,.,.
CN1CCN(C(CNC(=O)C(=O)NC2CCCCC2)c2ccc(F)cc2)CC1 (stereo not given),.,.,.,.,.,.
CCC(=O)N1CCc2cc(S(=O)(=O)NCCC(=O)NCc3ccc(F)cc3)ccc21,.,.,37.0,.,.,.
CC1CCN(C(=O)COc2ncnc3ccccc23)CC1,/,.,49.3,.,.,.
Cc1ccc(NC(=O)c2nc[nH]c2C(=O)NCCN(CCNC(=O)c2[nH]cnc2C(=O)Nc2ccc(C)cc2)CCNC(=O)c2[nH]cnc2C(=O)Nc2ccc(C)cc2)cc1,.,.,.,48,.,.
